# Source: ChEMBL document CHEMBL1123924, “Structure-activity studies of antagonists of luteinizing hormone-releasing hormone with emphasis on the amino-terminal region” (1987)
# Residues, ends and D or L forms follow the SMILES beside them.
# Assays:
# Format in all cases: functional
# Rattus norvegicus [1] = species: Rattus norvegicus; test: Antiovulatory activity was expressed as the percentage of 12 rats blocked at a dose 0.5 ug.; conditions: in the assay text read “14 rats” for “12 rats”
# Procedure, shortened: (§1)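 Sprague-Dawley rats given peptide by subcutaneous injection at noon on the day of proestrus, in 40% propane-1,2-diol–0.9% saline vehicle. Oviducts examined for ova the following day.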
# Rattus norvegicus [2] = species: Rattus norvegicus; test: Antiovulatory activity was expressed as the percentage of 9 rats blocked at a dose 1 ug.; procedure, shortened: as §1
# Rattus norvegicus [3] = species: Rattus norvegicus; test: Antiovulatory activity was expressed as the percentage of 9 rats blocked at a dose 0.5 ug.; procedure, shortened: as §1
Structure (SMILES),Antiovulatory activity (Rattus norvegicus [1]) [%],Antiovulatory activity (Rattus norvegicus [2]) [%],Antiovulatory activity (Rattus norvegicus [3]) [%]
CC(=O)N[C@H](Cc1ccc2ccccc2c1)C(=O)N[C@H](Cc1ccc(Cl)cc1)C(=O)N[C@H](Cc1ccc(O)cc1)C(=O)N[C@@H](CO)C(=O)N[C@@H](Cc1ccc(O)cc1)C(=O)N[C@H](CCCN=C(N)N)C(=O)N[C@@H](Cc1ccccc1)C(=O)N[C@@H](CCCN=C(N)N)C(=O)N1CCC[C@H]1C(=O)N[C@H](C)C(N)=O,86,–,–
CC(=O)N[C@H](Cc1ccc2ccccc2c1)C(=O)N[C@H](Cc1ccccc1)C(=O)N[C@H](Cc1ccccc1)C(=O)N[C@@H](CO)C(=O)N[C@@H](Cc1ccc(O)cc1)C(=O)N[C@H](CCCN=C(N)N)C(=O)N[C@@H](Cc1ccccc1)C(=O)N[C@@H](CCCN=C(N)N)C(=O)N1CCC[C@H]1C(=O)N[C@H](C)C(N)=O (HELM PEPTIDE1{[ac].[O=C([C@@H](Cc1ccc2ccccc2c1)N[*:1])[*:2]].[dF].[dF].S.Y.[dR].F.R.P.[dA].[am]}$$$$V2.0),–,100,56
